Results: ChEMBL document CHEMBL3243962, “Antileukemic activity of derivatives of 1,2-dimethyl-3,4-bis(hydroxymethyl)-5-phenylpyrrole bis(N-methylcarbamate)” (J Med Chem, 1979)

Columns and labels:
Mus musculus [1] = assay: Toxicity in mouse P388 cells allografted CD2F1 mouse assessed as mouse survival at 25 mg/kg, ip of total 9 doses starting 24 hrs post tumor inoculation measured on day 5 of inoculation relative to control; assay type: organism-based; set-up: dose 25 mg/kg, route intraperitoneal; conditions: in vivo
Summary of the method: (§1)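 Male CD2F1 mice bearing ip P388 leukemia (6×10^6 cells) were dosed ip with nine daily doses in distilled water–Tween 80 suspension, starting 24 h after inoculation. Survivors per group of 6 were counted on day 5, i.e. 4 days after the first dose. Body-weight change of treated minus control mice was also recorded.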

Mus musculus [2] = assay: Toxicity in mouse P388 cells allografted CD2F1 mouse assessed as mouse survival at 6.25 mg/kg, ip of total 9 doses starting 24 hrs post tumor inoculation measured on day 5 of inoculation relative to control; assay type: organism-based; set-up: dose 6.25 mg/kg, route intraperitoneal; conditions: in vivo; summary of the method: as §1
Mus musculus [3] = assay: Toxicity in mouse P388 cells allografted CD2F1 mouse assessed as body weight loss at 3.12 mg/kg, ip of total 9 doses starting 24 hrs post tumor inoculation measured on day 5 of inoculation relative to control; assay type: organism-based; set-up: dose 3.12 mg/kg, route intraperitoneal; conditions: in vivo
Summary of the method: (§2)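 Male CD2F1 mice inoculated ip with 6×10^6 P388 leukemia cells. Compounds given ip as distilled water–Tween 80 suspension, nine daily doses starting 24 h after inoculation; six mice per dose group. Treated-minus-control body-weight change (T − C) and toxicity-day survivors recorded on day 5 (4 days after first dose).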

P388 [4] = assay: Antitumor activity against mouse P388 cells allografted in CD2F1 mouse assessed as increase in mouse survival at 25 mg/kg, ip of total 9 doses starting 24 hrs post tumor inoculation measured on day 5 of inoculation relative to control; assay type: functional; conditions: route intraperitoneal
Summary of the method: (§3)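 Male CD2F1 mice inoculated ip with 6×10^6 P388 leukemia cells. Dosing was ip as a suspension in distilled water–Tween 80, nine daily doses starting 24 h after inoculation. Activity was read as median survival time of treated vs control mice (% T/C); % T/C ≥ 120 was considered significant. Groups were 6 mice.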

P388 [5] = assay: Antitumor activity against mouse P388 cells allografted in CD2F1 mouse assessed as increase in mouse survival at 50 mg/kg, ip of total 9 doses starting 24 hrs post tumor inoculation measured on day 5 of inoculation relative to control; assay type: functional; conditions: route intraperitoneal; summary of the method: as §3
Mus musculus [6] = assay: Toxicity in mouse P388 cells allografted CD2F1 mouse assessed as body weight loss at 6.25 mg/kg, ip of total 9 doses starting 24 hrs post tumor inoculation measured on day 5 of inoculation relative to control; assay type: organism-based; set-up: dose 6.25 mg/kg, route intraperitoneal; conditions: in vivo; summary of the method: as §2
Mus musculus [7] = assay: Toxicity in mouse P388 cells allografted CD2F1 mouse assessed as body weight loss at 25 mg/kg, ip of total 9 doses starting 24 hrs post tumor inoculation measured on day 5 of inoculation relative to control; assay type: organism-based; set-up: dose 25 mg/kg, route intraperitoneal; conditions: in vivo; summary of the method: as §2
P388 [8] = assay: Antitumor activity against mouse P388 cells allografted in CD2F1 mouse assessed as increase in mouse survival at 3.12 mg/kg, ip of total 9 doses starting 24 hrs post tumor inoculation measured on day 5 of inoculation relative to control; assay type: functional; conditions: route intraperitoneal; summary of the method: as §3
Mus musculus [9] = assay: Toxicity in mouse P388 cells allografted CD2F1 mouse assessed as mouse survival at 3.12 mg/kg, ip of total 9 doses starting 24 hrs post tumor inoculation measured on day 5 of inoculation relative to control; assay type: organism-based; set-up: dose 3.12 mg/kg, route intraperitoneal; conditions: in vivo; summary of the method: as §1
Mus musculus [10] = assay: Toxicity in mouse P388 cells allografted CD2F1 mouse assessed as mouse survival at 12.5 mg/kg, ip of total 9 doses starting 24 hrs post tumor inoculation measured on day 5 of inoculation relative to control; assay type: organism-based; set-up: dose 12.5 mg/kg, route intraperitoneal; conditions: in vivo; summary of the method: as §1
P388 [11] = assay: Antitumor activity against mouse P388 cells allografted in CD2F1 mouse assessed as increase in mouse survival at 6.25 mg/kg, ip of total 9 doses starting 24 hrs post tumor inoculation measured on day 5 of inoculation relative to control; assay type: functional; conditions: route intraperitoneal; summary of the method: as §3
P388 [12] = assay: Antitumor activity against mouse P388 cells allografted in CD2F1 mouse assessed as increase in mouse survival at 12.5 mg/kg, ip of total 9 doses starting 24 hrs post tumor inoculation measured on day 5 of inoculation relative to control; assay type: functional; conditions: route intraperitoneal; summary of the method: as §3
Mus musculus [13] = assay: Toxicity in mouse P388 cells allografted CD2F1 mouse assessed as body weight loss at 12.5 mg/kg, ip of total 9 doses starting 24 hrs post tumor inoculation measured on day 5 of inoculation relative to control; assay type: organism-based; set-up: dose 12.5 mg/kg, route intraperitoneal; conditions: in vivo; summary of the method: as §2
Mus musculus [14] = assay: Toxicity in mouse P388 cells allografted CD2F1 mouse assessed as body weight loss at 50 mg/kg, ip of total 9 doses starting 24 hrs post tumor inoculation measured on day 5 of inoculation relative to control; assay type: organism-based; set-up: dose 50 mg/kg, route intraperitoneal; conditions: in vivo; summary of the method: as §2

For `CNC(=O)OCc1c(COC(=O)NC)c(-c2ccc(SC)cc2)n(C)c1C`, the Activity (Mus musculus [1]) was “Non-toxic”, the Activity (Mus musculus [2]) was “Non-toxic” and the Activity (Mus musculus [3]) was 2.1 g. For the same compound, the T/C (P388 [4]) was 144%, the T/C (P388 [5]) was 150% and the Activity (Mus musculus [6]) was 1.4 g. For the same compound, the Activity (Mus musculus [7]) was 3.1 g, the T/C (P388 [8]) was 187% and the Activity (Mus musculus [9]) was “Non-toxic”. For the same compound, the Activity (Mus musculus [10]) was “Non-toxic”, the T/C (P388 [11]) was 143% and the T/C (P388 [12]) was 144%. The Activity (Mus musculus [13]) was 4.3 g and the Activity (Mus musculus [14]) was 2.9 g.
